The target in data set [1] is T1, Amine oxidase [flavin-containing] A (Homo sapiens, UniProt P21397).
T1 sequence (P21397 whole entry): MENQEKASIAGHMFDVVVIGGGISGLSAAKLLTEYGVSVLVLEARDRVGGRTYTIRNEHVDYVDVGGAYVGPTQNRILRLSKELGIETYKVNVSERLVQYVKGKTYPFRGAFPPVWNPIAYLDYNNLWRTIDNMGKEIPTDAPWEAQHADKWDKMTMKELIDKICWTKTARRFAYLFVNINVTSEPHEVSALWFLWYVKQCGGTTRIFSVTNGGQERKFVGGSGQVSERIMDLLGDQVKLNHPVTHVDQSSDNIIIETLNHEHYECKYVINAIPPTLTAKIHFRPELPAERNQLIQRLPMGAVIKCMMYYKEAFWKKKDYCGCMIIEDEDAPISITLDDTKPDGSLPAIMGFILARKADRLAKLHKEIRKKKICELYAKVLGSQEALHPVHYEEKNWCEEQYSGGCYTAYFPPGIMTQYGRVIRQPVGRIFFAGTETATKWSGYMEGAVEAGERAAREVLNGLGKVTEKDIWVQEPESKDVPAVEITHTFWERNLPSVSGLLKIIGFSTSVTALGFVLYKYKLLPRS
Put plainly: Inhibition of human MAO-A. Summed up: (§1)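 Human MAO-A and MAO-B inhibition, screened first at a test concentration of 10 µM.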

The target of data set [2] is T2, Adenosine receptor A2b (Homo sapiens) (UniProt P29275).
T2 sequence (whole entry): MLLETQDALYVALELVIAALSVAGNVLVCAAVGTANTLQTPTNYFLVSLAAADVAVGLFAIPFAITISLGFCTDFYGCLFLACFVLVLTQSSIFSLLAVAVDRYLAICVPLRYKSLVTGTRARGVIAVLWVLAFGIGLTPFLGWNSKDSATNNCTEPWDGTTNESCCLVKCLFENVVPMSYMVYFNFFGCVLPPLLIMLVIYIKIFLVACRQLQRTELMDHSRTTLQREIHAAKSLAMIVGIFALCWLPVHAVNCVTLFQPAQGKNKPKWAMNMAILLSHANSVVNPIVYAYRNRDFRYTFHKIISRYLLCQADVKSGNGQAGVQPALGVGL
Put plainly: Displacement of [3H]PSB-603 from human adenosine A2B receptor relative to control. More on the design: concentration or dose not given beside the values. Conditions: concentration not given here. (Displacement assays read how much labelled ligand stays bound in the presence of the test substance.)

In data set [3] the target is T3, Amine oxidase [flavin-containing] B (Homo sapiens, UniProt P27338).
T3 sequence (P27338 whole entry): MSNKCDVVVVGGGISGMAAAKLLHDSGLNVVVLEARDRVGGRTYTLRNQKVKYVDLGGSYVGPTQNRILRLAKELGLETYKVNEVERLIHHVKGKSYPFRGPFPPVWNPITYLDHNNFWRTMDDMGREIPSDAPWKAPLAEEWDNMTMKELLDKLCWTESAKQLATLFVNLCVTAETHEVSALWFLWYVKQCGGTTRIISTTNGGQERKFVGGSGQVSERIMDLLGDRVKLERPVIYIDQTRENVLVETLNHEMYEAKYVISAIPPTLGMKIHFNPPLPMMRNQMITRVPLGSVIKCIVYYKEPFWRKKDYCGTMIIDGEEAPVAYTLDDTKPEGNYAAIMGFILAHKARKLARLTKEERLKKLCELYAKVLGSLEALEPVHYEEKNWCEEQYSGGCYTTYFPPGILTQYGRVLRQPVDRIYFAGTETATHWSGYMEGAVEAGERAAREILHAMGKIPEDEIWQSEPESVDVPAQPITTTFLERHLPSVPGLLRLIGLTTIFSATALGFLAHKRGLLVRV
Put plainly: Inhibition of human MAO-B.

Another data set has as its target T4, Adenosine receptor A2b (Homo sapiens, UniProt P29275).
T4 sequence (P29275 whole entry): T2 sequence (whole entry)
Briefly: Displacement of [3H]PSB-603 from human adenosine A2B receptor.

Data set [4] concerns the target T5, MAO-A (amine oxidase [flavin-containing] A) (Homo sapiens, UniProt P21397).
T5 sequence (P21397 whole entry): T1 sequence (P21397 whole entry)
Briefly: Inhibition of human MAO-A at 10 uM relative to control. Summed up: as §1

For data set [5], the target named is T6, Adenosine receptor A1 (Homo sapiens, UniProt P30542).
T6 sequence (P30542 whole entry): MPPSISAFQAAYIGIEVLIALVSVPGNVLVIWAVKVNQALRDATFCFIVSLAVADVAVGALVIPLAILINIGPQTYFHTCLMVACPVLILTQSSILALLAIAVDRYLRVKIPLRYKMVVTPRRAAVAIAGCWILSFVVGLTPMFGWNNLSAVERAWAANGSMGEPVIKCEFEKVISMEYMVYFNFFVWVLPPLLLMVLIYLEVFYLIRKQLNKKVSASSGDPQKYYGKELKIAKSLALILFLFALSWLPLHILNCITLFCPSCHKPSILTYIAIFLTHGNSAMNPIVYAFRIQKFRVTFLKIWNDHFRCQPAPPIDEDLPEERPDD
Put plainly: Displacement of [3H]CCPA from human adenosine A1 receptor expressed in CHO cells. Format: cell-based. In short, it runs like this: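 Radioligand binding to human receptors recombinantly expressed in Chinese hamster ovary (CHO) cells. Results are Ki, or % inhibition of radioligand binding at the indicated concentration.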

Another data set has as its target Adenosine receptor A2a (Rattus norvegicus, UniProt P30543). Briefly: Displacement of [3H]MSX-2 from adenosine A2A receptor in rat brain striatum. Format: tissue-based.
The target in data set [6] is T7, Adenosine receptor A1 (Rattus norvegicus, UniProt P25099).
T7 sequence (P25099 whole entry): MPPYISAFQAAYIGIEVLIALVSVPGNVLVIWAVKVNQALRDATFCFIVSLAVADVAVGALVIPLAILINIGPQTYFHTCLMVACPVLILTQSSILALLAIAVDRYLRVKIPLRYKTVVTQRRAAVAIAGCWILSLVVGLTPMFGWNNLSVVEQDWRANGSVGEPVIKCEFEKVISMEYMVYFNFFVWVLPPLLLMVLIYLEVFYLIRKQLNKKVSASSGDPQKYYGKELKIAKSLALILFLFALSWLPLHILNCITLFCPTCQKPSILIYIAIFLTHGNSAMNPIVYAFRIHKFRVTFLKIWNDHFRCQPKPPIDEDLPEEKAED
Put plainly: Displacement of [3H]CCPA from adenosine A1 receptor in rat brain cortex. Format: tissue-based. Summed up:
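Radioligand binding to rat A1 receptors in rat brain cortical membrane preparations. Values are given as Ki, or as % inhibition of radioligand binding at the indicated concentration.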

The next data set concerns the target T8, Adenosine receptor A3 (Homo sapiens, UniProt P0DMS8).
T8 sequence (P0DMS8 whole entry): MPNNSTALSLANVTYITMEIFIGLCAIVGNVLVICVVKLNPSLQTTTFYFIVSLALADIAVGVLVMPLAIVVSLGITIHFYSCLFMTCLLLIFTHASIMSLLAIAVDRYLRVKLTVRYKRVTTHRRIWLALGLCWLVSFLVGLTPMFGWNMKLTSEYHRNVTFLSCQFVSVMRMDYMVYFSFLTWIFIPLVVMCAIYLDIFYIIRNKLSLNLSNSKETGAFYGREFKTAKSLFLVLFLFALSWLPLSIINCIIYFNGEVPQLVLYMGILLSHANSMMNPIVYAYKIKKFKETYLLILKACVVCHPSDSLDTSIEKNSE
Put plainly: Displacement of [3H]PSB-11 from human adenosine A3 receptor expressed in CHO cells. Format: cell-based.

The target in data set [7] is T9, Adenosine receptor A3 (Homo sapiens) (UniProt P0DMS8).
T9 sequence (whole entry): T8 sequence (P0DMS8 whole entry)
Put plainly: Displacement of [3H]PSB-11 from human adenosine A3 receptor expressed in CHO cells relative to control. Format: cell-based. The arrangement: concentration or dose not given beside the values. As to conditions: concentration not given here.

Data set [8] concerns the target T10, MAO-B (amine oxidase [flavin-containing] B) (Homo sapiens, UniProt P27338).
T10 sequence (P27338 whole entry): T3 sequence (P27338 whole entry)
Put plainly: Inhibition of human MAO-B at 10 uM relative to control. Summed up: as §1

pIC50, pKi: −log10 of the molar value.

The pIC50 is the IC50 on a negative log10 scale, so that one unit is a factor of ten. What is called inhibition is the relative decrease from the control value, in per cent. Usually pKi stands for −log10 of the Ki, conventionally taken in molar units.

Adenosine receptor A2a, sequence (P30543 whole entry): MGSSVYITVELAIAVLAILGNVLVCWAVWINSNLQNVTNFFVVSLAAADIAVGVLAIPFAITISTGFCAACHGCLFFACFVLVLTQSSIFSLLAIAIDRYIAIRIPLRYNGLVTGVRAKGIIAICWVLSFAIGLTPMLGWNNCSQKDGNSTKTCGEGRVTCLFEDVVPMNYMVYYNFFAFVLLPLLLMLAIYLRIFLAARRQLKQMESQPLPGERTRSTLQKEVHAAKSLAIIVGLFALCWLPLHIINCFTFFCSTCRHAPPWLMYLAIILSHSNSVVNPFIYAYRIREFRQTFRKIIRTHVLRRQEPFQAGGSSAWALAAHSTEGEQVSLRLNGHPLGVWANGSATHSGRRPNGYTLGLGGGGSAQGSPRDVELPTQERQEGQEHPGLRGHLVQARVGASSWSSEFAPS

`CCn1c(=O)c2c(nc3n2CCCN3CCc2ccccc2OC)n(CC)c1=O`: the results for the pIC50 in data set [1] and in data set [3] were less than 5.00 and 5.49, respectively. For the same molecule, in [2], the inhibition was 20%. Further, the pKi at Adenosine receptor A2b is less than 6.00; on Adenosine receptor A1 [5], 5.41; on Adenosine receptor A2a, 5.74; at Adenosine receptor A1 [6], 6.30; at Adenosine receptor A3, 5.52. Further, the inhibition at 10 µM in data set [4] amounted to 28%.

As for `Cn1c(=O)c2c(nc3n2CCCN3Cc2ccc(Cl)c(Cl)c2)n(C)c1=O`, the results for the pIC50 in [1] and in data set [3] were less than 5.00 and 7.20, respectively. Moreover, the inhibition in data set [2] is 5%; in [7] it was 30%. Further, the pKi on Adenosine receptor A2b was less than 6.00; on Adenosine receptor A2a, 5.43; at Adenosine receptor A1 [6] it was 5.40; at Adenosine receptor A3, less than 5.00. The inhibition at 10 µM in data set [4] stood at 10%.

Regarding `Cn1c(=O)c2c(nc3n2CCCN3c2cccc(Cl)c2)n(C)c1=O`, the pIC50 in data set [1] was less than 5.00; in data set [3] it was 5.30. For the same molecule, the inhibition was -4% in data set [2] and 33% in data set [7]. Besides, the pKi at Adenosine receptor A2b was less than 6.00; at Adenosine receptor A2a, 5.42; at Adenosine receptor A1 [6] it was 5.35; on Adenosine receptor A3 it was less than 5.00. Also, the inhibition at 10 µM in data set [4] turned out to be 15%.

Regarding `Cn1c(=O)c2c(nc(/C=C/c3cccc(Cl)c3)n2C)n(C)c1=O`, the pIC50 in data set [1] is less than 5.00. Moreover, the inhibition at 10 µM in data set [4] was determined as 23%.

In the case of `CCn1c(=O)c2c(nc3n2CCCN3C2CCCCC2)n(CC)c1=O`, the values for the pIC50 in [1] and in data set [3] were less than 5.00 and 5.43, respectively. For the same molecule, the inhibition in data set [2] stood at 3%; in [7], 37%. Further, the pKi on Adenosine receptor A2b was less than 6.00; on Adenosine receptor A1 [5], 5.98; on Adenosine receptor A2a it was 5.77; on Adenosine receptor A1 [6], 6.49; at Adenosine receptor A3 it was less than 5.00. Moreover, the inhibition at 10 µM in [4] was -3%.

As to `C#CCn1c(=O)c2c(nc3n2CCCN3c2ccc(C(C)C)cc2)n(C)c1=O`, the values for the pIC50 in [1] and in data set [3] were less than 5.00 and 5.00, respectively. Besides, the inhibition in data set [2] was 17%. Moreover, the pKi at Adenosine receptor A2b is less than 6.00; at Adenosine receptor A2a, 5.83; on Adenosine receptor A1 [6], 5.28. The figures for the inhibition at 10 µM in data set [4] and in [8] were 5% and 64%, respectively.

For the molecule `C#CCn1c(=O)c2c(nc3n2CCCN3Cc2cccnc2)n(C)c1=O`, the inhibition in [2] came out at 1%; in data set [7], 4%. In [3], this molecule gave a pIC50 of less than 5.00. Besides, the pKi was less than 6.52 on Adenosine receptor A2b, 5.21 on Adenosine receptor A2a, 5.74 at Adenosine receptor A1 [6] and less than 6.00 on Adenosine receptor A3. Moreover, in data set [8], the inhibition at 10 µM was 21%.

As for `C#CCn1c(=O)c2c(nc3n2CCCN3c2cc(OC)cc(OC)c2)n(C)c1=O`, the inhibition in data set [2] is 9%; in data set [7], 28%. The molecule also gave a pIC50 in data set [3] of less than 5.00. The pKi was less than 6.00 on Adenosine receptor A2b; 5.02 at Adenosine receptor A1 [5]; 5.69 at Adenosine receptor A2a; 6.64 on Adenosine receptor A1 [6]; less than 6.00 at Adenosine receptor A3. Moreover, in [8], the inhibition at 10 µM was determined as 30%.

As for `CCn1c(=O)c2c(nc3n2CCCN3c2cccc(OC)c2)n(CC)c1=O`, the pIC50 is less than 5.00 in data set [1] and 5.19 in data set [3]. The inhibition in [2] was determined as 21%. In addition, the pKi was less than 6.00 on Adenosine receptor A2b, 5.27 at Adenosine receptor A2a, 5.91 at Adenosine receptor A1 [6] and 5.17 at Adenosine receptor A3. Also, the inhibition at 10 µM in data set [4] was 4%.

For the molecule `CCn1c(=O)c2c(nc3n2CCCN3c2ccc(F)cc2)n(CC)c1=O`, the inhibition amounted to 11% in data set [2] and 29% in data set [7]. The pIC50 in [3] was 5.00. For the same molecule, the pKi is less than 6.00 on Adenosine receptor A2b; 5.18 on Adenosine receptor A1 [5]; 5.73 on Adenosine receptor A2a; 6.26 at Adenosine receptor A1 [6]; less than 5.00 at Adenosine receptor A3. For the same molecule, in data set [8], the inhibition at 10 µM is 48%.

For the origin of these results see ChEMBL document CHEMBL3091303, “1,3-Dialkyl-substituted tetrahydropyrimido[1,2-f]purine-2,4-diones as multiple target drugs for the potential treatment of neurodegenerative diseases” (Bioorg Med Chem, 2013).
